From ChEMBL document CHEMBL1159066 (J Med Chem, 2010)
Calls of active or inactive are those of the source. The calls are words filed in the database; no cut-off is given here.

Assays:
[1] = test system: Caenorhabditis elegans; experiment: Protection against mutant PABPN1-induced toxicity in transgenic Caenorhabditis elegans coexpressing nuclear GFP and PABPN1-A13 assessed as inhibition of nuclear collapse at 11.1 uM; format: functional, organism-based
Method in brief: (§1)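 Synchronized L1 worms were kept in OP-50.1 liquid culture with the drug. Nuclear GFP signals were counted at young adulthood under a ×10 fluorescence microscope. Percent rescue = ((test − control)/control) × 100, where a negative value means enhanced toxicity. At least 100 worms were scored per dose, in three independent assays. Comparison was by two-tailed Student's t-test.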

[2] = test system: Caenorhabditis elegans; experiment: Protection against mutant PABPN1-induced toxicity in transgenic Caenorhabditis elegans coexpressing nuclear GFP and PABPN1-A13 assessed as inhibition of deffective worm motility at 11.1 uM; format: functional, organism-based
Method in brief: (§2)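 Worms were drug-treated from the synchronized L1 stage in OP-50.1 liquid culture. Day 3–5 adults were placed on a thin OP-50.1 lawn on NGM plates. Body bends (complete sinusoids) were counted immediately over 20 s. 60–100 worms were scored per dose, in three independent assays. Results are mean ± SEM versus untreated animals, checked by one-way ANOVA.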

[3] = test system: Caenorhabditis elegans; experiment: Effect on nuclear integrity in transgenic Caenorhabditis elegans coexpressing nuclear GFP and normal PABPN1-A10; format: functional, organism-based; method in brief: as §1
[4] = test system: Caenorhabditis elegans; experiment: Protection against mutant PABPN1-induced toxicity in transgenic Caenorhabditis elegans coexpressing nuclear GFP and PABPN1-A13 assessed as inhibition of nuclear collapse; format: functional, organism-based
Method in brief: (§3)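 Synchronized L1 transgenic worms incubated with drug in OP-50.1 liquid culture; nuclear GFP signals counted at young adulthood under 10x fluorescence microscopy. Percent rescue = ((test − control)/control) × 100, negative values indicating enhanced toxicity. At least 100 worms scored per dose, three independent assays; two-tailed Student's t-test unless stated otherwise.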

[5] = target: T1, NAD-dependent protein deacetylase sirtuin-1 (Homo sapiens, UniProt Q96EB6); experiment: Inhibition of human recombinant SIRT1 by Flour de Lys assay
T1 sequence (Q96EB6 whole entry): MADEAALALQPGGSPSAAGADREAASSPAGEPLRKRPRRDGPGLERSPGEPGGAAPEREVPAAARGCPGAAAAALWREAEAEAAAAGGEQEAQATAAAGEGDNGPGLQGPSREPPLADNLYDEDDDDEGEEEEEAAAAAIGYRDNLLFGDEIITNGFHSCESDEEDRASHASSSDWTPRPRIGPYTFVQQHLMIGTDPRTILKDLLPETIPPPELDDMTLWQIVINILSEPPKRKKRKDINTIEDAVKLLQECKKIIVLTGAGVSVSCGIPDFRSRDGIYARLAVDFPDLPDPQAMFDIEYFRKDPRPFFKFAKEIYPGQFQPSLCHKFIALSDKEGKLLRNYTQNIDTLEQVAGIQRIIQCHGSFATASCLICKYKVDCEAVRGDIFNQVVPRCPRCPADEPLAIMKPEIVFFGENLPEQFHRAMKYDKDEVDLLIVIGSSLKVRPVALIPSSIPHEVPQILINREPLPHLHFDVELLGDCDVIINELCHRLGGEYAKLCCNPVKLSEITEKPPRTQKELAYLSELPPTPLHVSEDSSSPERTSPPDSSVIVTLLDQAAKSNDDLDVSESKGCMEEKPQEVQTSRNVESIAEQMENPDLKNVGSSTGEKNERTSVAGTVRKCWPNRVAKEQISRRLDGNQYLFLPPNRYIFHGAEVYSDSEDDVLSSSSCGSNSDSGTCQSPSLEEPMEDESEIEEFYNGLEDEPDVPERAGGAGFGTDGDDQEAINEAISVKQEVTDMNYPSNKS

[6] = test system: Caenorhabditis elegans; experiment: Protection against mutant PABPN1-induced toxicity in transgenic Caenorhabditis elegans coexpressing nuclear GFP and PABPN1-A13 assessed as nuclear GFP fluorescence level relative to untreated control; format: functional; method in brief: as §3
[7] = test system: Caenorhabditis elegans; experiment: Effect on nuclear integrity in transgenic Caenorhabditis elegans coexpressing nuclear GFP and normal PABPN1-A10 assessed as nuclear GFP fluorescence level relative to untreated control; format: functional; method in brief: as §3
[8] = test system: Caenorhabditis elegans; experiment: Protection against mutant PABPN1-induced toxicity in transgenic Caenorhabditis elegans coexpressing nuclear GFP and PABPN1-A13 assessed as inhibition of deffective worm motility at 33.3 uM; format: functional, organism-based
Method in brief: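 Drug-treated transgenic worms as day 3-5 adults placed on thin OP-50.1 lawn on NGM plates; body bends (complete sinusoids) counted immediately over 20 s. 60-100 worms per dose, three independent assays; mean ± SEM compared with untreated animals.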

[9] = test system: Caenorhabditis elegans; experiment: Protection against mutant PABPN1-induced toxicity in transgenic Caenorhabditis elegans coexpressing nuclear GFP and PABPN1-A13 assessed as inhibition of deffective worm motility; format: functional, organism-based; method in brief: as §2
[10] = test system: Caenorhabditis elegans; experiment: Reduction of PABPN1 expression in transgenic Caenorhabditis elegans coexpressing nuclear GFP and PABPN1-A13 by Q-RT-PCR; format: functional, organism-based
[11] = target: T2, NAD-dependent protein deacetylase sirtuin-2 (Homo sapiens, UniProt Q8IXJ6); experiment: Inhibition of human recombinant SIRT2 by Flour de Lys assay
T2 sequence (Q8IXJ6 whole entry): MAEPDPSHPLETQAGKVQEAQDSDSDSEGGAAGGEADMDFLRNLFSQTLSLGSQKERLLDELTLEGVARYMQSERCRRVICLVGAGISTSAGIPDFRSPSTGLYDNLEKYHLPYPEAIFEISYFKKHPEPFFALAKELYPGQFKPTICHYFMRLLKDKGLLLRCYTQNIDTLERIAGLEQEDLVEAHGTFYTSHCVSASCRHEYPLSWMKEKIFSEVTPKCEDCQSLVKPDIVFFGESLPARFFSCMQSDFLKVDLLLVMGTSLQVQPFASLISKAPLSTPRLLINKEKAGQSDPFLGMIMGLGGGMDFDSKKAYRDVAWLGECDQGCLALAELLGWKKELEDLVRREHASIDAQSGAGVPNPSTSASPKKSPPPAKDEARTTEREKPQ

[12] = test system: Caenorhabditis elegans; experiment: Protection against mutant PABPN1-induced toxicity in transgenic Caenorhabditis elegans coexpressing nuclear GFP and PABPN1-A13 assessed as inhibition of nuclear collapse at 3.7 uM; format: functional, organism-based; method in brief: as §1
[13] = test system: Caenorhabditis elegans; experiment: Protection against mutant PABPN1-induced toxicity in transgenic Caenorhabditis elegans coexpressing nuclear GFP and PABPN1-A13 assessed as inhibition of deffective worm motility at 3.7 uM; format: functional, organism-based; method in brief: as §2

`O=c1nc2oc3ccc4ccccc4c3cc-2c(=O)n1-c1ccccc1` was tested, and the Activity [1] was “Active”, the Activity [2] was “Active” and the Activity [3] was “inactive”.

With `CC(C(=O)Nc1cccc(/N=C/c2c(O)ccc3ccccc23)c1)c1ccccc1` (stereo unspecified) the Activity [4] was “Active” and the Activity [3] was “inactive”.

With `N#C/C(=C\c1ccc(-c2cc(Cl)ccc2Cl)o1)C(=O)Nc1cccc2ncccc12` the IC50 [5] was greater than 50 µM, the Activity [4] was “Dose-dependent effect” and the Activity [6] was 20%. For the same compound, the Activity [7] was 10%.

`NC(=O)[C@H]1CCCc2c1[nH]c1ccc(Cl)cc21` was tested, and the Activity [4] was “Active” and the Activity [8] was “Active”.

For `O=C1CCc2c(ccc3ccccc23)O1`, the Activity [4] was “Active”, the Activity [9] was “Active” and the Activity [10] was “inactive”. For the same compound, the Activity [3] was “inactive”.

For `O=c1nc2oc3ccccc3cc-2c(=O)[nH]1`, the IC50 [5] was 5.3 µM, the IC50 [11] was 244 µM and the Activity [12] was “Active”. The Activity [13] was “Active” and the Activity [3] was “inactive”.

`CC(NC(=O)c1cccc(/N=C/c2c(O)ccc3ccccc23)c1)c1ccccc1` (stereo unspecified) gave an IC50 [11] of 34.5 µM.

Compound `CC(NS(=O)(=O)c1ccc(/N=C/c2c(O)ccc3ccccc23)cc1)c1ccccc1` (stereo unspecified) has an IC50 [5] of 44.1 µM, an IC50 [11] of 22.6 µM and an EC50 [9] of less than 1 µM. For the same compound, the Activity [6] was 10% and the Activity [3] was “inactive”.

For `CC(NC(=O)c1ccccc1/N=C/c1c(O)ccc2ccccc12)c1ccccc1` (stereo unspecified), the Activity [4] was “Active” and the Activity [3] was “inactive”.

For `CC(CSc1cccc(/N=C/c2c(O)ccc3ccccc23)c1)c1ccccc1` (stereo unspecified), the IC50 [5] was 40.3 µM, the IC50 [11] was 19.2 µM and the Activity [4] was “inactive”.

For `CC(NC(=O)c1ccc(/N=C/c2c(O)ccc3ccccc23)cc1)c1ccccc1` (stereo unspecified), the IC50 [5] was 48.1 µM, the IC50 [11] was 29.9 µM and the Activity [4] was “Active”. For the same compound, the Activity [3] was “inactive”.

With `O=C1Oc2ccc3ccccc3c2CC1C(=O)c1ccccc1Cl` (stereo unspecified) the IC50 [5] was 89.8 µM, the IC50 [11] was 9.4 µM and the Activity [4] was “Active”. For the same compound, the Activity [9] was “Active”, the Activity [10] was “inactive” and the Activity [3] was “inactive”.
